Assay results from ChEMBL document CHEMBL2331438, “An efficient domino reaction in ionic liquid: synthesis and biological evaluation of some pyrano- and thiopyrano-fused heterocycles” (2013).
Values after ≈ are worked out from the molar mass of the structure shown.

Columns and labels:
[1] = Antioxidant activity assessed as ascorbic acid equivalent ferric ion reducing activity per 100 gram at 200 ug/ml by FRAP assay; type: functional
[2] = test system: Mycobacterium tuberculosis; test: Antimycobacterial activity against Mycobacterium tuberculosis H37Rv at 250 ug/ml; type: functional
Summary of the method: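 M. tuberculosis H37Rv tested on L.J. (Löwenstein–Jensen) medium.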

Candida albicans = test: Antifungal activity against Candida albicans MTCC 227 after 48 hrs by broth microdilution method; type: functional; conditions: MTCC 227, 48 h
Aspergillus fumigatus = test: Antifungal activity against Aspergillus fumigatus MTCC 3008 after 48 hrs by broth microdilution method; type: functional; conditions: MTCC 3008, 48 h
Vibrio cholerae = test: Antibacterial activity against Vibrio cholerae MTCC 3906 after 24 hrs by broth microdilution method; type: functional; conditions: MTCC 3906, 24 h
Salmonella typhi = test: Antibacterial activity against Salmonella typhi MTCC 98 after 24 hrs by broth microdilution method; type: functional, Salmonella enterica subsp. enterica serovar Typhi; conditions: Salmonella enterica, MTCC 98, 24 h
Escherichia coli = test: Antibacterial activity against Escherichia coli MTCC 443 after 24 hrs by broth microdilution method; type: functional; conditions: MTCC 443, 24 h
Streptococcus pneumoniae = test: Antibacterial activity against Streptococcus pneumoniae MTCC 1936 after 24 hrs by broth microdilution method; type: functional; conditions: MTCC 1936, 24 h
Clostridium tetani = test: Antibacterial activity against Clostridium tetani MTCC 449 after 24 hrs by broth microdilution method; type: functional; conditions: MTCC 449, 24 h
Bacillus subtilis = test: Antibacterial activity against Bacillus subtilis MTCC 441 after 24 hrs by broth microdilution method; type: functional; conditions: MTCC 441, 24 h

| SMILES | Activity [1] [mmol] | inhibition at 250 µg/mL [2] [%] | MIC (Candida albicans) [µg/mL] | MIC (Aspergillus fumigatus) [µg/mL] | MIC (Vibrio cholerae) [µg/mL] | MIC (Salmonella typhi) [µg/mL] | MIC (Escherichia coli) [µg/mL] | MIC (Streptococcus pneumoniae) [µg/mL] | MIC (Clostridium tetani) [µg/mL] | MIC (Bacillus subtilis) [µg/mL] |
| --- | --- | --- | --- | --- | --- | --- | --- | --- | --- | --- |
| Cc1nn(-c2ccc(Cl)c(Cl)c2)c2c1[C@@H]1c3c(ccc4c(C)cc(=O)oc34)OC[C@@H]1CO2 | 120 | 20 | 500 (≈ 1070 µM) | 500 (≈ 1070 µM) | 125 (≈ 266 µM) | 250 (≈ 533 µM) | 250 (≈ 533 µM) | 250 (≈ 533 µM) | 100 (≈ 213 µM) | 250 (≈ 533 µM) |
| Cc1nn(-c2ccccc2)c2c1[C@@H]1c3c(ccc4c(C)cc(=O)oc34)OC[C@@H]1C(C)(C)O2 | 146 | 65 | 1000 (≈ 2330 µM) | 200 (≈ 467 µM) | 250 (≈ 583 µM) | 250 (≈ 583 µM) | 250 (≈ 583 µM) | 200 (≈ 467 µM) | 500 (≈ 1170 µM) | 200 (≈ 467 µM) |
| Cc1nn(-c2cccc(Cl)c2)c2c1[C@@H]1c3c(ccc4c(C)cc(=O)oc34)OC[C@@H]1CO2 | 158 | 19 | 1000 (≈ 2300 µM) | 250 (≈ 575 µM) | 250 (≈ 575 µM) | 200 (≈ 460 µM) | 100 (≈ 230 µM) | 62.5 (≈ 144 µM) | 62.5 (≈ 144 µM) | 200 (≈ 460 µM) |
| Cc1nn(-c2ccccc2)c2c1[C@@H]1c3cc4ccccc4nc3SC[C@@H]1CO2 | 126 | 87 | 500 (≈ 1300 µM) | 500 (≈ 1300 µM) | 100 (≈ 259 µM) | 125 (≈ 324 µM) | 100 (≈ 259 µM) | 200 (≈ 519 µM) | 62.5 (≈ 162 µM) | 200 (≈ 519 µM) |
| Cc1nn(-c2ccc(Cl)c(Cl)c2)c2c1[C@@H]1c3cc4cccc(C)c4nc3SC[C@@H]1CO2 | 61.7 | 38 | 500 (≈ 1070 µM) | 1000 (≈ 2130 µM) | 250 (≈ 534 µM) | 250 (≈ 534 µM) | 250 (≈ 534 µM) | 62.5 (≈ 133 µM) | 250 (≈ 534 µM) | 200 (≈ 427 µM) |
| Cc1ccc(-n2nc(C)c3c2OC[C@H]2CSc4nc5ccccc5cc4[C@@H]32)cc1 | 121 | 33 | 1000 (≈ 2500 µM) | 1000 (≈ 2500 µM) | 200 (≈ 501 µM) | 125 (≈ 313 µM) | 125 (≈ 313 µM) | 62.5 (≈ 156 µM) | 200 (≈ 501 µM) | 200 (≈ 501 µM) |
| Cc1nn(-c2ccccc2Cl)c2c1[C@@H]1c3cc4cccc(C)c4nc3SC[C@@H]1CO2 | 147 | 29 | 500 (≈ 1150 µM) | 250 (≈ 576 µM) | 200 (≈ 461 µM) | 250 (≈ 576 µM) | 250 (≈ 576 µM) | 100 (≈ 230 µM) | 125 (≈ 288 µM) | 125 (≈ 288 µM) |
| Cc1nn(-c2ccccc2Cl)c2c1[C@@H]1c3c(ccc4c(C)cc(=O)oc34)OC[C@@H]1C(C)(C)O2 | 210 | 40 | 1000 (≈ 2160 µM) | 200 (≈ 432 µM) | 250 (≈ 540 µM) | 125 (≈ 270 µM) | 125 (≈ 270 µM) | 250 (≈ 540 µM) | 250 (≈ 540 µM) | 100 (≈ 216 µM) |
| c1ccc(-c2nn(-c3ccccc3)c3c2[C@@H]2c4cc5ccccc5nc4SC[C@@H]2CO3)cc1 | 105 | 40 | 500 (≈ 1120 µM) | 250 (≈ 559 µM) | 250 (≈ 559 µM) | 250 (≈ 559 µM) | 100 (≈ 223 µM) | 250 (≈ 559 µM) | 250 (≈ 559 µM) | 200 (≈ 447 µM) |
| Cc1nn(-c2cccc(Cl)c2)c2c1[C@@H]1c3cc4cccc(C)c4nc3SC[C@@H]1C(C)(C)O2 (single isomer, unassigned) | 18.2 | 91 | 500 (≈ 1080 µM) | 500 (≈ 1080 µM) | 100 (≈ 216 µM) | 250 (≈ 541 µM) | 150 (≈ 325 µM) | 100 (≈ 216 µM) | 1000 (≈ 2160 µM) | 200 (≈ 433 µM) |
| Cc1cccc2cc3c(nc12)SC[C@@H]1COc2c(c(-c4ccccc4)nn2-c2ccccc2)[C@H]31 | 101 | 9 | > 1000 | > 1000 | 200 (≈ 433 µM) | 125 (≈ 271 µM) | 100 (≈ 217 µM) | 200 (≈ 433 µM) | 125 (≈ 271 µM) | 200 (≈ 433 µM) |
| Cc1nn(-c2cc(Cl)ccc2Cl)c2c1[C@@H]1c3cc4cccc(C)c4nc3SC[C@@H]1CO2 | 129 | 49 | 1000 (≈ 2130 µM) | 1000 (≈ 2130 µM) | 100 (≈ 213 µM) | 200 (≈ 427 µM) | 62.5 (≈ 133 µM) | 250 (≈ 534 µM) | 100 (≈ 213 µM) | 100 (≈ 213 µM) |
| Cc1cc(=O)oc2c3c(ccc12)OC[C@H]1[C@@H]3c2c(-c3ccccc3)nn(-c3ccccc3)c2OC1(C)C | 160 | 80 | 1000 (≈ 2040 µM) | > 1000 | 125 (≈ 255 µM) | 100 (≈ 204 µM) | 125 (≈ 255 µM) | 125 (≈ 255 µM) | 100 (≈ 204 µM) | 200 (≈ 408 µM) |
